# Source: PubChem BioAssay
# Unmarked numbers belong to inactive results. Records with an inconclusive call do not appear. Active and inactive are the calls of the source.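 The calls were made as follows, unless noted: active = viability at or below 27.92% in each of two runs, the all-compound median minus 4 SD; inconclusive = no clear call, values can overlap the other calls; inactive = the rest.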
# How the values were obtained:
# [1] = S. cerevisiae growth inhibition in permissive medium (OD615), pilot counter-assay for S. cerevisiae lifespan shortening project, permissive growth control (AID 705;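 active = growth inhibition above 25% in both replicates, a cutoff set 3 SD above the mean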); settings: OD615, 24 h, at 10 µM, hits give high values
# In short: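 System: Engineered DeaD yeast | Buffer or medium: SC raffinose/galactose permissive medium | Incubation: Cells pre-grown 4 h, then 24 h compound exposure, 30 °C humidified | Measured by: Absorbance (optical density) at 615 nm | Read-out: Reduction in yeast growth (OD615)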
# [2] = S. cerevisiae growth inhibition in restrictive medium, OD615, pilot screen, restrictive growth control, yeast lifespan reduction project (AID 706;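 active = growth inhibition above a set limit, 3 SD over mean compound inhibition, in both replicates, cut at about 43% in these data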;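 also: modified DeaD lifespan yeast strain shifted to restrictive glucose medium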); settings: OD615, 48 h, at 10 µM, hits give high values
# In short: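 Material: modified S. cerevisiae; Medium: glucose-based CSMM-D restrictive medium; Compound dosing: one concentration, 10 µM final, 0.25% DMSO; Incubation: 48 h compound exposure at 30 °C; Measured by: OD615.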
# [3] = doxorubicin toxicity protection in MRP-1 cells – H69AR cells, CellTiter-Glo, duplicate, MRP-1 activator project, pilot screen (AID 807;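 active = viability increase at or above a cutoff of the median across tested compounds plus 3 SD, cut at about 8.5% in these data, passing the limit was not always enough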;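 also: compound pretreatment 18-22 h then 72 h combined with doxorubicin; 0% = doxorubicin alone and 100% = vehicle without doxorubicin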); settings: H69AR viability with doxorubicin, CellTiter-Glo luminescence; at 10 µM; hits give high values
# [4] = viability of HCT116 without oncogenic beta-catenin – human colon tumor cells, pilot screen (AID 823;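 active = cell viability at or below a set limit in both duplicate runs, the limit being the all-compound median minus 4 SD, cut at about 23% in these data, passing the limit was not always enough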;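 also: 0% = wells killed by 20 µM Hyamine and 100% = untreated DMSO cell wells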); settings: HCT116 beta-catenin knockout viability, CellTiter-Glo, 60 h; at 10 µM; hits give low values
# [5] = viability of PTEN-null HCT116 cells – cell-based, HCT116 clonal line, CellTiter-Glo, pilot screen (AID 824); settings: HCT116 PTEN-deleted viability, 60 h, at 10 µM, hits give low values;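 also: 0% = 20 µM Hyamine control and 100% = vehicle cell control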
# [6] = RAM pathway blockade in budding yeast – dse1pr::URA3 reporter, 5-FOA selection, pilot screen (AID 869;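 active = inhibition over a set limit, the all-compound mean plus 3 SD, in both replicate runs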;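 also: 0% = DMSO wells with no growth and 100% = 10 µM 1-NA-PP1 with full growth; RAM network block rescues cells from 5-FOA so hits raise OD615 growth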); settings: S. cerevisiae dse1pr::URA3 5-FOA growth, OD615, 2 d; at 10 µM; hits give high values; strain carries analog-sensitive mutant Cbk1 kinase
# [7] = RAM signaling pathway blockade in yeast – S. cerevisiae, Pdr1DBD-CYC8 efflux-inhibited sensitized strain, primary screen (AID 1298;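 active = RAM network inhibition above 8.4% in each of two replicates, 3 SD over the compound average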;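 also: 0% = DMSO untreated cells without growth and 100% = 10 µM 1-NA-PP1 full growth; higher means more yeast growth rescued from 5-FOA killing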); settings: S. cerevisiae cbk1-as DSE1-URA3 strain, 5-FOA growth OD615, 2 d; at 50 µM; hits give high values
Structure (SMILES),growth inhibition [1],growth inhibition [2],viability increase [3],viability [4],viability [5],inhibition [6],RAM network inhibition [7]
CSC1=NCCN1C(=O)c1ccc(Br)o1,-2.9%,-7.89%,2.54%,102%,94.5%,0.975%,7.19%
FC(F)(F)C12CC(c3ccccc3)=NCCN1CCN2 (configuration not stated),-4.15%,4.43%,-1.23%,102%,97.9%,1.35%,-0.53%
COc1cc(C(=O)Nc2cc(C)c(OCC(=O)N3CCOCC3)c(C)c2)cc(OC)c1OC,-2.29%,1.77%,-2.98%,88.8%,90.4%,1.64%,4.86%
CNC(=O)CN1C(=O)CSc2ncccc21,10.1%,2.23%,-0.85%,101%,92.2%,1.78%,-1.94%
O=C(Nc1ccc(Cl)cn1)c1cccc(F)c1,-8.65%,3.83%,-5.84%,37%,33.9%,0.27%,1.17%
CCn1c(CCCNC(=O)c2cccs2)nc2ccccc21,-6.02%,-11.4%,-2.77%,104%,96.1%,2.48%,1.95%
Cc1ccc(Nc2nc(C3CC3)cs2)cc1,-8.21%,-0.01%,-1.97%,92.5%,90.5%,1.38%,2.72%
COC(=O)CN1C(=O)CC(C)(C)Sc2ccccc21,-16.9%,-27.1%,1.77%,103%,101%,2.17%,2.53%
CC1(C)CCCC2=C1CC1C(=O)N(Cc3cccnc3)C(=O)C1C2 (configuration not stated),-6.32%,-10.3%,-0.2%,82.2%,86.7%,1.11%,4.53%
Cc1cccc(OCCOCCSc2ncccn2)c1,-8.47%,8.79%,-1.63%,97.9%,94.8%,0.99%,6.33%
CCCC(NS(=O)(=O)c1ccc(Br)cc1)C(=O)O (configuration not stated),-3.98%,-0.42%,-0.09%,104%,99.3%,0.57%,4.41%
O=C(NC1CCCCC1)C1CCN(S(=O)(=O)c2cccc3cccnc23)CC1,4.71%,-0.575%,-0.83%,101%,102%,0.46%,1.34%
O=C(Cn1c(=O)sc2ccccc21)Nc1ccccc1C(=O)O,-3.71%,0.435%,1.36%,102%,96.7%,3.53%,2.02%
COC(=O)c1ccccc1NC(=O)c1cc(C2CC2)on1,-8.38%,4.01%,-3.29%,91.5%,90.8%,1.4%,5.95%
CCOC(=O)c1ccc(Nc2cc(C)nc(-c3ccccc3O)n2)cc1,-6.03%,-3.53%,1.42%,78.5%,75.8%,-0.345%,1.54%
O=C(O)CCC(=O)N1CCc2cc(S(=O)(=O)N3CCN(c4ccc(F)cc4)CC3)ccc21,-4.08%,6.97%,-1.31%,97.4%,99%,1.94%,4.17%
Cc1cc(NC(=O)c2cc(-c3cccs3)nc3ccccc23)no1,3.04%,-5.12%,-6.62%,29.3%,30.9%,2.11%,8.27%
O=C(Nc1nnc(-c2ccccc2)o1)Nc1ccccc1Cl,-15.5%,-12%,-0.05%,104%,97.4%,0.165%,4.83%

Structure (SMILES),growth inhibition [1],growth inhibition [2],viability increase [3],viability [4],viability [5],inhibition [6],RAM network inhibition [7]
Cc1ccc(Nc2nc(N3CCOCC3)nc(N3CCOCC3)n2)cc1,-16.7%,-7.55%,-2.57%,64.2%,65.7%,1.06%,2.07%
Cc1ccc(Cc2c(C)nc3nc(SCC(=O)NCc4ccco4)nn3c2C)cc1,10.4%,12.9%,-6.46%,13.2% (active),10.9% (active),0.455%,5.24%
CC(=O)Nc1ccc(S(=O)(=O)NCCSCc2ccco2)cc1,-4.83%,16.6%,-4.43%,82.2%,86%,2.15%,2.29%
CCOC(=O)c1c(NC(=O)c2cc(C3CC3)on2)sc(C(C)=O)c1C,-3.19%,0.635%,-1.49%,104%,93.3%,1.64%,-0.58%
COc1ccc(C(c2sc3nc(C)nn3c2O)N2CCC(C(N)=O)CC2)cc1OC (configuration not stated),-11.7%,-16.2%,-0.96%,99.7%,96.2%,1.54%,3.49%
Cc1ccc(C2CC(c3ccco3)n3nc(N)nc3N2)cc1 (configuration not stated),4.36%,11.9%,-1.44%,96.5%,99.8%,-1.15%,3.41%
CN1CCN(Cc2nc3c(c(=O)n(C)c(=O)n3C)n2CCc2ccccc2)CC1,-8.96%,-4.14%,-1.67%,92.8%,103%,0.895%,2.53%
Cc1ccc(CC(=O)N2CCC(c3nc4c(nnn4Cc4ccccc4)c(=O)[nH]3)CC2)cc1,-10.5%,-7.38%,-1.07%,76.9%,78.9%,0.71%,3%
COc1cccc(OC)c1C(=O)Nc1ccc2c(c1)OCCO2,-8.21%,0.395%,-0.21%,99.8%,95.9%,1.23%,0.51%
Cc1[nH]nc2c1C(c1ccccc1F)NC2=O (configuration not stated),-0.665%,-2.84%,-1.22%,106%,97.9%,2.04%,-0.67%
CCOC(=O)c1c(C)n(C)c2cc(Br)c(C(=O)OC)cc12,8.75%,-4.36%,-3.53%,97%,96.3%,1.99%,7.11%
CC1Cc2ccccc2N1C(=O)c1ccc2snnc2c1 (configuration not stated),-1.7%,-9.59%,-3.96%,95%,96.8%,0.79%,6.74%
C#CCn1c(=NC(=O)c2cccs2)sc2cccc(OC)c21,-11.2%,-16.3%,-3.51%,79.6%,73.9%,3.34%,7.2%
COc1ccc(CN2CCNC(=O)C2CC(=O)O)cc1OC (configuration not stated),-14.2%,-7.95%,1.18%,105%,101%,0.38%,-0.52%
O=S(=O)(NCCOCCNS(=O)(=O)c1ccccc1)c1ccccc1,-6.38%,-1.27%,0.8%,91.2%,96.1%,0.05%,1.94%
Cc1ccc(C)c2c1sc(=NC(=O)CN1C(=O)CCC1=O)n2C,-15%,-2.54%,-1.69%,88%,83.2%,2.84%,5.96%
CC(=O)c1c(Nc2ccc3c(c2)OCCO3)oc(C)cc1=O,-21.9%,0.47%,-5.39%,110%,100%,0.68%,-2.1%
Cc1ccc(S(=O)(=O)N2CCN(C(=O)CN3CCCC3)C2)cc1,-15.1%,-11.2%,-0.87%,92.4%,100%,1.62%,8.99%
